# According to PMC5224916 (Journal of controlled release : official journal of the …, 2016):
# Legend:
# [1] = tested on: Caco2, MCF7, and MDA-MB-231 cells; assay: In vitro cellular uptake assays; assay type: cell-based, human; conditions: 2 h incubation
# How it was run: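 Caco2, MCF7 and MDA-MB-231 cells were incubated 2 h with free DiD or DiD-loaded plain or Fc-targeted nanoparticles, then fixed in 4% formalin in PBS. Membranes were labelled with a lipophilic dye and nuclei counterstained with DAPI; cells were examined by fluorescence microscopy. For competition, cells were pretreated 30 min with IgG Fc fragments.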
# [2] = tested on: intestinal epithelium (duodenum villi); assay: In vivo intestinal uptake of nanoparticles; parameters: species or system CD-1 mice and nude mice; conditions: 0.5 mg/kg oral gavage, 2 h, CD-1 and nude mice
# [3] = Plasma pharmacokinetics after oral administration; assay type: in vivo; conditions: 160 mg/kg oral, female CD-1 mice
# How it was run: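 Female CD-1 mice were randomised into three groups and given a single oral dose of 160 mg/kg: free compound in PEG400:ethanol:saline (57.1:14.3:28.6), plain nanoparticles or Fc-targeted nanoparticles.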
# Caco2 cell monolayers = assay: Caco2 cell monolayer permeability assay; assay type: in vitro ADME, human; conditions: apical to basolateral, 5 µg/mL, 120 min, 37°C, HPLC
# How it was run: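 Caco2 cells grown on polycarbonate Transwell inserts, with monolayer integrity followed by TEER. Free or nanoparticle-formulated test compound (5 µg/mL) added apically; apical-to-basolateral transport tracked over 120 min by HPLC. Papp = (∂Q/∂t)/(A×C₀). For competition, cells were pretreated 30 min with IgG Fc fragments; transported Fc was quantified by human IgG Fc ELISA. Means ± SEM, at least three independent experiments.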
# MCF7 cells = assay: Cell cycle distribution assay; assay type: cell-based, human; conditions: MCF7, 24 h, tested 0, 20, 50, 100 ng/mL
# MDM2 = MDM2 (Homo sapiens, UniProt Q00987); assay: Western blotting of MDM2, p53 and p21 in breast cancer cells; assay type: cell-based; conditions: 20 ng/mL, 24 h, MCF7 and MDA-MB-231 cells
# Sequence of MDM2 (Q00987 whole entry): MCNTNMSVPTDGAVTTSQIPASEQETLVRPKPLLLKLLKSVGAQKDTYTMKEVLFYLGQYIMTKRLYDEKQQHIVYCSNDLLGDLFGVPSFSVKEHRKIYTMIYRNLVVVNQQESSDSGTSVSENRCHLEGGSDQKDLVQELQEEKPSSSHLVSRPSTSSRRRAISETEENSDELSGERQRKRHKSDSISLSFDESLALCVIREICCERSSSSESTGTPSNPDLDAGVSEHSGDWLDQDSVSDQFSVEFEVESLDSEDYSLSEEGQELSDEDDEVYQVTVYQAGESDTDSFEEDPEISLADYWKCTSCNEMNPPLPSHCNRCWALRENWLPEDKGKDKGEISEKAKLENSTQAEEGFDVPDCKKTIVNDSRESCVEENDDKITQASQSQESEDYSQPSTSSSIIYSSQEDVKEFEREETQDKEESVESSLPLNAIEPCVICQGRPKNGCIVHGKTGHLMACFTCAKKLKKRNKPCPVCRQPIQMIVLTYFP
# [4] = tested on: MDA-MB-231 orthotopic tumors; assay: MDA-MB-231 orthotopic tumor model, in vivo efficacy; parameters: species or system nude mice; conditions: 160 mg/kg/day oral
# How it was run: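 Female athymic nu/nu mice, 4–6 weeks, received 1×10⁶ MDA-MB-231 cells in the second thoracic mammary fat pad under anaesthesia. After 2 weeks, mice were split into groups of 10. Dosing was by oral gavage, 5 days/week for 24 days: free compound in PEG400:ethanol:saline (57.1:14.3:28.6) or nanoparticles at 160 mg/kg/day, Fc-targeted form at 80 or 160 mg/kg/day; controls got vehicle. Mice with lung metastasis were counted at the end.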
# MDA-MB-231 cells = assay: Cell cycle distribution assay; assay type: cell-based, human; conditions: MDA-MB-231, 24 h, tested 0, 20, 50, 100 ng/mL
SMILES,Cellular uptake of DiD (fluorescence microscopy) [1],DiD fluorescence in the villi of the duodenum [2],Cmax (peak plasma concentration of SP141) [3],Apparent permeability coefficient (Papp) (Caco2 cell monolayers),Concentration at which G2/M phase cell cycle arrest starts to be induced (MCF7 cells),"Effect on MDM2, p53 and p21 expression (MDM2)","Inhibition of MDA-MB-231 tumor growth ([4]; 5 days/week, Day 24)","Incidence of lung metastasis (mice with metastatic lesions in the lungs) ([4]; 24 days, 10 mice/group)",Concentration at which G2/M phase cell cycle arrest starts to be induced (MDA-MB-231 cells)
"CCCCCCCCCCCCCCCCCCN1C(=CC=CC=CC2=[N+](CCCCCCCCCCCCCCCCCC)c3ccccc3C2(C)C)C(C)(C)c2ccccc21.[O-][Cl+3]([O-])([O-])[O-] [DiD, 1,1'-dioctadecyl-3,3,3',3'-tetramethylindodicarbocyanine perchlorate]",unable to diffuse into the cells,not observed,,,,,,,
COc1ccc2[nH]c3c(-c4cccc5ccccc45)nccc3c2c1 [SP141],,,4300 ng/mL,70 ×10⁻⁶ cm/s,100 ng/mL,did not show significant effects,51%,4/10,100 ng/mL
